From paper PMC4306626 (Journal of chromatography. B, Analytical technologies in …, 2015)
“And” between values parts separate entries of the source, which are not always exact repeats. Identical values can stand only once. Marks after values point to notes of the source that are not given here.

How the values were obtained:
[1] = Pharmacokinetics in nude mice after single IP or PO dose; type: in vivo, athymic nude (Nu/Nu) mice; details: for clearance (Cl/F): range over doses; for AUC(0-t) / Cmax / MRT / Vd/F / MRT inf / Tmax / half-life / AUC(0-inf): female, athymic nude (Nu/Nu), mouse, plasma
Summary of the method: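 Female athymic nude mice, 3–4 weeks old, received a single 0.1 mL dose at 10, 20 or 40 mg/kg, given IP or by oral gavage. Vehicle was cremophor:ethanol:PBS (12.5:12.5:75). Four to five mice per group were killed at 0.5, 1, 4, 8 and 12 h. Cardiac blood went into sodium citrate on ice. Plasma was protein-precipitated with internal standard and assayed by UPLC/MS/MS (5–1000 ng/mL). Pooled non-compartmental analysis used linear/log-linear trapezoids.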

[2] = Stability of EHop-016 in mouse plasma; type: in vitro ADME; details: for Concentration Measured (Mean ± S.D.): n=6; for Accuracy (% RE): stable if within ± 15 %
Summary of the method: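 Test compound was spiked into mouse plasma at 5 and 1000 ng/mL and held on the bench for 5 h, six replicates per level. It was then extracted by protein precipitation and quantified by UPLC/MS/MS against plasma calibration standards. Accuracy was %RE against nominal and precision was %RSD. The compound counted as stable when %RE was within ± 15 %.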

[3] = Physicochemical properties
Rac = details: read-out: IC50, Rac activity; metastatic cancer cells; cited from earlier work
Rho GTPase Cdc42 = details: higher concentrations; cited from earlier work
metastatic cancer cells [4] = details: higher concentrations; cited from earlier work
[5] = system: Rac with the guanine nucleotide exchange factor Vav2; details: cited from earlier work
[6] = system: p21-activated kinase 1 (PAK1); details: cited from earlier work
metastatic cancer cells [7] = details: cited from earlier work
Akt and Jun kinase (JNK) = details: breast and prostate cancer cell lines; cited from earlier work
c-Myc and Cyclin D = details: breast and prostate cancer cell lines; cited from earlier work
human T-lymphocyte = details: cited from earlier work
murine melanoma cell = details: cited from earlier work
human leukemic cell = details: cited from earlier work
murine leukemic cell = details: cited from earlier work
endothelial cells = details: in vitro; cited from earlier work
mammary fat pad tumor = details: 25 mg/kg body weight (BW), nude mice; cited from earlier work
[8] = Benchtop (5 Hr), nominal 5 ng/mL
[9] = Benchtop (5 Hr), nominal 1000 ng/mL

SMILES: CCn1c2ccccc2c2cc(Nc3ccnc(NCCCN4CCOCC4)n3)ccc21 [EHop-016, (N4-(9-Ethyl-9H-carbazol-3-yl)-N2-(3-morpholin-4-yl-propyl)-pyrimidine-2,4-diamine)]
- Cl/F ([1]; IP, 10 mg/kg): 494.2 ± 79.4 mL/h
- Lambda-z ([1]; IP, 10 mg/kg): .12 ± 0.01 hr ^−1
- AUC0-t/Dose ([1]; IP, 10 mg/kg, n=5): 32.80 ± 4.21^a
- Cl/F ([1]; IP, 20 mg/kg): 464.7 ± 51.5 mL/h
- Lambda-z ([1]; IP, 20 mg/kg): .15 ± .01 hr ^−1
- AUC0-t/Dose ([1]; IP, 20 mg/kg, n=5): 38.42 ± 3.53^a
- Cl/F ([1]; IP, 40 mg/kg): 394.2 ± 46.6 mL/h
- Lambda-z ([1]; IP, 40 mg/kg): .18 ± .01 hr ^−1
- AUC0-t/Dose ([1]; IP, 40 mg/kg, n=5): 46.75 ± 5.42^a
- clearance (Cl/F) ([1]; IP): 394 to 494 mL/h and 394.2 to 494.2 mL/h
- relative bioavailability after oral gavage ([1]; PO vs IP, range over the tested doses): 26% - 40%
- plasma drug concentrations lower after PO than after IP ([1]; PO vs corresponding IP dosages): ~ 10 times
- Cl/F ([1]; PO, 10 mg/kg): 1315.3 mL/h and 1315.3 ± 281.7 mL/h
- Lambda-z ([1]; PO, 10 mg/kg): .20 ± .01 hr ^−1
- AUC0-t/Dose ([1]; PO, 10 mg/kg, n=4): 13.37 ± 2.25
- Frel (relative bioavailability, PO to IP) ([1]; PO, 20 mg/kg): 33.4 ± 4.9%
- AUC0-t/Dose ([1]; PO, 20 mg/kg, n=4): 12.85 ± 3.11
- Cl/F ([1]; PO, 40 mg/kg): 1251.4 mL/h and 1251.4 ± 388.1 mL/h
- Frel (relative bioavailability, PO to IP) ([1]; PO, 40 mg/kg): 26.0 ± 3.1%
- Lambda-z ([1]; PO, 40 mg/kg): .12 ± .001 hr ^−1
- AUC0-t/Dose ([1]; PO, 40 mg/kg, n=4): 12.17 ± 2.9
- clearance (Cl/F) ([1]; PO): 1251 to 1315 mL/h
- elimination half-life (t1/2) ([1]; PO, range over the tested doses): 3.44 to 5.87 h
- Vss ([1]; after IP doses, approximately): 65 to 72 L/kg BW
- AUC(0-t) ([1]; ip): 328 to 1870 ng·h/mL
- Cmax ([1]; ip): 163 to 835 ng/mL
- MRT ([1]; ip): 4.21 to 6.75 h
- Vd/F ([1]; ip): 2.2 to 4.1 L
- AUC(0-t) ([1]; ip, 10 mg/kg): 328 ± 42.1 ng·h/mL
- Cmax ([1]; ip, 10 mg/kg): 163 ± 17.7 ng/mL
- MRT inf ([1]; ip, 10 mg/kg): 6.75 ± 0.27 h
- Tmax ([1]; ip, 10 mg/kg): 0.5 h
- Vd/F ([1]; ip, 10 mg/kg): 4.09 ± 0.297 L
- half-life ([1]; ip, 10 mg/kg, t1/2, IP): 5.73 ± 0.43 h
- AUC(0-t) ([1]; ip, 20 mg/kg): 768 ± 70.6 ng·h/mL
- Cmax ([1]; ip, 20 mg/kg): 455 ± 50.3 ng/mL
- MRT inf ([1]; ip, 20 mg/kg): 4.73 ± 0.27 h
- Tmax ([1]; ip, 20 mg/kg): 0.5 h
- Vd/F ([1]; ip, 20 mg/kg): 3.12 ± 0.0927 L
- half-life ([1]; ip, 20 mg/kg, t1/2, IP): 4.66 ± 0.35 h
- AUC(0-inf) ([1]; ip, 40 mg/kg): 328 to 1870 ng·h/mL
- AUC(0-t) ([1]; ip, 40 mg/kg): 1870 ± 217 ng·h/mL
- Cmax ([1]; ip, 40 mg/kg): 834 ± 88.9 ng/mL
- MRT inf ([1]; ip, 40 mg/kg): 4.21 ± 0.14 h
- Tmax ([1]; ip, 40 mg/kg): 0.5 h
- Vd/F ([1]; ip, 40 mg/kg): 2.16 ± 0.337 L
- half-life ([1]; ip, 40 mg/kg, t1/2, IP): 3.79 ± 0.12 h
- Tmax ([1]; other: intraperitoneal and oral, 20 mg/kg): 0.5 h
- AUC(0-t) ([1]; po): 134 to 487 ng·h/mL
- Cmax ([1]; po): 26 to 90 ng/mL
- MRT ([1]; po): 6.59 to 8.76 h
- Vd/F ([1]; po): 6.5 to 10.6 L
- AUC(0-t) ([1]; po, 10 mg/kg): 134 ± 22.5 ng·h/mL
- Cmax ([1]; po, 10 mg/kg): 26.1 ± 10.1 ng/mL
- MRT inf ([1]; po, 10 mg/kg): 6.59 ± 0.37 h
- Tmax ([1]; po, 10 mg/kg): 0.5 h
- Vd/F ([1]; po, 10 mg/kg): 6.53 ± 1.78 L
- half-life ([1]; po, 10 mg/kg, t1/2, PO): 3.44 ± 0.15 h
- AUC(0-t) ([1]; po, 20 mg/kg): 257 ± 62.3 ng·h/mL
- Cmax ([1]; po, 20 mg/kg): 35.1 ± 11 ng/mL
- Tmax ([1]; po, 20 mg/kg): 1 h
- AUC(0-inf) ([1]; po, 40 mg/kg): 133 to 487 ng·h/mL
- AUC(0-t) ([1]; po, 40 mg/kg): 487 ± 116 ng·h/mL
- Cmax ([1]; po, 40 mg/kg): 89.7 ± 17.6 ng/mL
- MRT inf ([1]; po, 40 mg/kg): 8.76 ± 0.43 h
- Tmax ([1]; po, 40 mg/kg): 0.5 h
- Vd/F ([1]; po, 40 mg/kg): 10.6 ± 3.39 L
- half-life ([1]; po, 40 mg/kg, t1/2, PO): 5.87 ± 0.06 h
- share of the drug in the bloodstream ([1]; suggested by Vss values): < 1%
- stability in mouse plasma ([2]; 12 freeze-thaw cycles lasting 12 hours and six freeze-thaw cycles lasting 24 hours): stable
- Concentration Measured (Mean ± S.D.) [2, 8]: 4.67 ± 0.36 ng/mL
- Accuracy (% RE) [2, 8]: −6.6 % RE
- Concentration Measured (Mean ± S.D.) [2, 9]: 999.39 ± 17.23 ng/mL
- Accuracy (% RE) [2, 9]: −0.1 % RE
- Accuracy (% RE) ([2]; Freeze-Thaw 6 Cycles (24 Hr), nominal 5 ng/mL): 14.3 % RE
- Accuracy (% RE) ([2]; Freeze-Thaw 6 Cycles (24 Hr), nominal 1000 ng/mL): 11.6 % RE
- Concentration Measured (Mean ± S.D.) ([2]; Freeze-Thaw 6 Cycles (24 Hr), −80°C, nominal 5 ng/mL): 5.71 ± 0.34 ng/mL
- Concentration Measured (Mean ± S.D.) ([2]; Freeze-Thaw 6 Cycles (24 Hr), −80°C, nominal 1000 ng/mL): 1116.32 ± 27.38 ng/mL
- Accuracy (% RE) ([2]; Freeze-Thaw 12 Cycles (12 Hr), nominal 5 ng/mL): 11.3 % RE
- Accuracy (% RE) ([2]; Freeze-Thaw 12 Cycles (12 Hr), nominal 1000 ng/mL): 12.8 % RE
- Concentration Measured (Mean ± S.D.) ([2]; Freeze-Thaw 12 Cycles (12 Hr), −80°C, nominal 5 ng/mL): 5.57 ± 0.05 ng/mL
- Concentration Measured (Mean ± S.D.) ([2]; Freeze-Thaw 12 Cycles (12 Hr), −80°C, nominal 1000 ng/mL): 1127.70 ± 14.36 ng/mL
- Accuracy (% RE) ([2]; Long Term Stability 26 Days, nominal 5 ng/mL): 4.9 % RE
- Accuracy (% RE) ([2]; Long Term Stability 26 Days, nominal 1000 ng/mL): 0.4 % RE
- Concentration Measured (Mean ± S.D.) ([2]; Long Term Stability 26 Days, −20°C, nominal 5 ng/mL): 5.24 ± 0.08 ng/mL
- Concentration Measured (Mean ± S.D.) ([2]; Long Term Stability 26 Days, −20°C, nominal 1000 ng/mL): 1004.39 ± 25.98 ng/mL
- Accuracy (% RE) ([2]; Long Term Stability 111 Days, nominal 5 ng/mL): −1.3 % RE
- Accuracy (% RE) ([2]; Long Term Stability 111 Days, nominal 1000 ng/mL): −4.3 % RE
- Concentration Measured (Mean ± S.D.) ([2]; Long Term Stability 111 Days, −20°C, nominal 5 ng/mL): 4.94 ± 0.29 ng/mL
- Concentration Measured (Mean ± S.D.) ([2]; Long Term Stability 111 Days, −20°C, nominal 1000 ng/mL): 956.77 ± 79.26 ng/mL
- Concentration Measured (Mean ± S.D.) ([2]; Post Preparation (237 Hours), ambient temperature, nominal 10 ng/mL): 10.79 ± 0.25 ng/mL
- Concentration Measured (Mean ± S.D.) ([2]; Post Preparation (237 Hours), ambient temperature, nominal 30 ng/mL): 32.20 ± 1.40 ng/mL
- Concentration Measured (Mean ± S.D.) ([2]; Post Preparation (237 Hours), ambient temperature, nominal 75 ng/mL): 83.79 ± 2.06 ng/mL
- Concentration Measured (Mean ± S.D.) ([2]; Post Preparation (237 Hours), ambient temperature, nominal 750 ng/mL): 838.83 ± 22.57 ng/mL
- Accuracy (% RE) ([2]; Post Preparation (237 Hours), nominal 10 ng/mL): 7.88 % RE
- Accuracy (% RE) ([2]; Post Preparation (237 Hours), nominal 30 ng/mL): 7.32 % RE
- Accuracy (% RE) ([2]; Post Preparation (237 Hours), nominal 75 ng/mL): 11.72 % RE
- Accuracy (% RE) ([2]; Post Preparation (237 Hours), nominal 750 ng/mL): 11.84 % RE
- stability in mouse plasma ([2]; all of the conditions tested in the validation): very stable
- stability in mouse plasma ([2]; ambient temperature, five hours and 237 hours): stable
- stability in mouse plasma ([2]; long-term at –20°C, 26 days and 111 days): stable
- pKa [3]: 5
- lipid solubility ([3]; source not stated): highly lipid-soluble
- IC50 (Rac): 1000 nM
- concentration at which activity of the Rho GTPase Cdc42 is inhibited (Rho GTPase Cdc42): > 10 µM
- concentration at which apoptosis is activated (metastatic cancer cells [4]): > 10 µM
- concentration at which cell viability is reduced (metastatic cancer cells [4]): > 10 µM
- interaction of Rac with Vav2 [5]: disrupt
- activity of PAK1 [6]: inhibit
- Rac-directed lamellipodia formation and directed cell migration (metastatic cancer cells [7]): inhibit
- Akt and Jun kinase (JNK) activities (Akt and Jun kinase (JNK)): decreased
- expression of c-Myc and Cyclin D (c-Myc and Cyclin D): decreased
- human T-lymphocyte migration (human T-lymphocyte): inhibits
- murine melanoma cell migration (murine melanoma cell): inhibits
- human leukemic cell growth (human leukemic cell): inhibits
- murine leukemic cell growth (murine leukemic cell): inhibits
- Rac activity and capillary tube formation of endothelial cells (endothelial cells): inhibition
- tumor growth, metastasis and angiogenesis (mammary fat pad tumor): effective at reducing mammary fat pad tumor growth, metastasis, and angiogenesis
